Screens: PubChem, several laboratories
In the library only some 7.6% were active in any assay of this set; here they are far more common.
hDAT+cocaine = changed hDAT dopamine uptake under cocaine IC80, either direction, primary screen, cocaine antagonist project, cell-based, LLC-PK1 hDAT, [14C]-dopamine uptake, MLSMR; Sodium-dependent dopamine transporter (Homo sapiens), Q01959; LLC-PK1 hDAT cells, [14C]-dopamine uptake with cocaine IC80; actives deviate in either direction; B-score at 10 µM; actives 1.3% (n = 110,000); AID 449768, 2010;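 active = Z score or B-score, a plate-position-corrected score, falls beyond the plate's 99.7% confidence bounds, in either direction; inactive = both scores lie inside the 99.7% bounds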;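 also: scored against the spread of the other compound wells on the same plate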
M1 antag = antagonists of rat M1 muscarinic receptor | Muscarinic acetylcholine receptor M1 (Rattus norvegicus), P08482 | CHO-M1 cells, Fluo-4 calcium, ACh EC80 antagonist mode; stronger effect = lower value | B-score at 10 µM | actives 3.4% (n = 64,000) | AID 628, 2007;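 active = calcium fluorescence response, raw or row-and-column corrected B-score, differing from the plate sample mean either way at a set confidence level, mostly lower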
D1 allo mod = D1 CRE-luciferase signal change, two-sided – cell-based, HEK293 D1, dopamine EC30, D1 allosteric modulator project, primary screen | D(1A) dopamine receptor (Homo sapiens), P21728 | dopamine EC30 potentiation; actives deviate in either direction | B-score at 10 µM | actives 5.9% (n = 58,000);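 active = luminescence count or its row- and column-corrected plate score outside the 99.7% band of the plate's sample wells, on either side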
Jurkat viability = cytotoxicity toward Jurkat T cells, primary screen, cytotoxicity control, cell-based, Jurkat E6.1, 60K MLSMR library; actives 1.2% (n = 56,000); Jurkat E6.1 viability, ATP luminescence, 48 h; inhibition, % at 4 µM; AID 463, 2006;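 active = inhibition above the mean inhibition of all tested compounds plus 3 SD, cut at about 28% in these data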
HEK293 NFkB inh = inhibitors of PMA/ionomycin-induced NF-kB reporter, primary screen, antigen receptor NF-kB inhibitor project, cell-based, HEK-293 luciferase reporter, luminescence; actives 0.21% (n = 62,000); inhibition, % at 3 µM; HEK-293 NF-kB luciferase reporter;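 active = inhibition above the mean of all tested compounds plus 3 SD, cut at about 40% in these data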;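 also: 0% = stimulated DMSO wells and 100% = 10 µM reference inhibitor 5653914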
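Signal: luciferase luminescence; Material: HEK-293 cells with stable firefly luciferase reporter driven by four HIV NF-kB elements; Probe or stimulus: PMA with ionomycin; Replication: tested once; Times: 1 h compound pretreatment, then 16 h stimulation at 37 °C, 5% CO2; Benchmarks: DMSO and 10 µM reference inhibitor; Evaluation: per-plate % inhibition versus controls.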
M1 ag = M1 muscarinic receptor agonists, primary screen, CHO-M1 cells, Fluo-4 calcium, agonist mode | Fluo-4 calcium fluorescence; stronger effect = higher value | AID 626, 2007 | actives 3% (n = 64,000) | Muscarinic acetylcholine receptor M1 | B-score at 10 µM;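 active = fluorescence rise, raw or as B-score row- and column-corrected plate score, outside the 99.7% band of its plate's samples, either direction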
M1 agonist conf = rat M1 muscarinic receptor agonists, confirmation, CHO-M1 cells, Fluo-4 calcium, duplicate retest; shares compounds with M1 ag; Fluo-4 calcium fluorescence, agonist mode; actives lie on both sides; fluorescence change (max-min) at 10 µM; actives 19% (n = 1,700); AID 1488, 2009;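 active = fluorescence change differs from the solvent-only DMSO control mean at a set confidence level in both duplicate runs; inconclusive = differs from solvent-only control mean in just one of two runs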;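 also: an EC20 dose of acetylcholine follows compound addition during the same imaging run; raw fluorescence intensity difference in instrument units with no normalization to controls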
M4 ag counter = agonist activity at rat M4 receptor, confirmation, counter-screen for M1 allosteric modulator project, cell-based, agonist mode | fluorescence change (max-min) at 10 µM | shares compounds with M1 ag | actives 9% (n = 1,700) | CHO M4/Gqi5 cells, Fluo-4 calcium fluorescence; actives lie on both sides;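 active = fluorescence change differing from the plate's solvent-only control wells at 99.7% confidence in both duplicates, whether higher or lower; inconclusive = differs from solvent controls in only one of two duplicates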
Target sequence (P08485 whole entry, looked up): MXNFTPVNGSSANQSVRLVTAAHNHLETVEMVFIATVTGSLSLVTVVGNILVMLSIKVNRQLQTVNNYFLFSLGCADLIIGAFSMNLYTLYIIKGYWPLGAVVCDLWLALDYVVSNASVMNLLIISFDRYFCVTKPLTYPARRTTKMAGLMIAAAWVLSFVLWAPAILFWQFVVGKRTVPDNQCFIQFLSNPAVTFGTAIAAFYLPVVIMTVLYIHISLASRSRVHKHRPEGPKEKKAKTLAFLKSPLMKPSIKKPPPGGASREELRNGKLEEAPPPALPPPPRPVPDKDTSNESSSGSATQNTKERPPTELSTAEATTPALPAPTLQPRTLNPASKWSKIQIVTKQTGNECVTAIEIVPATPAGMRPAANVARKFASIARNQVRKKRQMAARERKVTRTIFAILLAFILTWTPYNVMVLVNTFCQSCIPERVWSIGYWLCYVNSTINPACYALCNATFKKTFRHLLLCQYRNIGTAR
M1 antag confirm = rat M1 muscarinic receptor antagonists, confirmation, CHO cells, Fluo-4 calcium, duplicate. shares compounds with M1 antag. ACh EC80 antagonism; stronger effect = lower value. calcium response (max-min fluorescence) at 10 µM. actives 43% (n = 1,700);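 active = calcium response below the same-plate mean of wells given acetylcholine alone at its 80%-effect dose, minus 3 SD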;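 also: raw fluorescence intensity difference in arbitrary instrument units and not normalized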
mGluR4 antag = human mGluR4 response to M1 antagonist hits, M1 allosteric modulator project, cell-based, antagonist mode, secondary assay 1 | actives 0.9% (n = 1,700) | fluorescence response (max-min) at 10 µM | shares compounds with M1 antag | CHO-mGluR4 calcium flux, Fluo-4 fluorescence, glutamate EC80; stronger effect = lower value;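 active = fluorescence response below the plate's average for near-maximal glutamate wells, less 3 SD of those wells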;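 also: raw unnormalized fluorescence span taken in the window right after glutamate addition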
D1 mod confirm = D1 receptor positive allosteric modulators, retest, confirmation, cell-based, HEK293 D1, CRE-luciferase, duplicate. dopamine EC30 potentiation; stronger effect = higher value. actives 88% (n = 2,200). shares compounds with D1 allo mod. luminescence at 10 µM;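 active = luminescence in either of two replicates above the same-plate mean plus 3 SD of the low-dose dopamine control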
Isoprot counter = isoproterenol response counter-screen activity for D1 modulators | shares compounds with D1 allo mod | HEK293 D1 CRE-luciferase, isoproterenol EC30 counter-screen | calls only at 10 µM | actives 63% (n = 2,200) | AID 647;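 active = luminescence in either replicate above plate mean of wells with a partly effective reference agonist dose plus 3 SD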;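 also: isoproterenol raises cAMP through native beta-adrenoceptor Gs so signal bypasses D1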
An asterisk follows results filed as active; i = inactive; ? = inconclusive; · = no result shown.

SMILES | hDAT+cocaine | M1 antag | D1 allo mod | Jurkat viability | HEK293 NFkB inh | M1 ag | M1 antag confirm | mGluR4 antag | others
Cc1ccc(S(=O)(=O)Nc2cc(C(=O)N3CCC4(CC3)OCCO4)ccc2N2CCCCC2)cc1 | 0.71 | -0.42 | 0.34 | -3 | 16 | 2.8* | · | · | M1 agonist conf=-9.9;M4 ag counter=-20
C[N+]12CCC(CC1)C(C#N)(N1CCOCC1)C2 (centres undefined) | 0.5 | 0.49 | -0.032 | -1 | 27 | -1 | · | ·
CCN1CCN(Cc2cc(Br)cc(OC)c2O)CC1 | 0.54 | -1.9* | -2.4 | 0 | 10 | 0.024 | 350* | 243
CCOc1ccc2nc(N3CCC(C(=O)N4CCC5(CC4)OCCO5)CC3)sc2c1 | 0.24 | · | · | · | · | · | · | ·
COC12C(COC(N)=O)C3=C(C(=O)C(C)=C(N)C3=O)N1CC1C2N1C (centres undefined) | -0.32 | · | · | · | · | · | · | ·
O=C(COc1ccc(Cl)cc1)NC1CN2CCC1CC2 (centres undefined) | -0.28 | -16* | -1.1 | -1 | 15 | 0.59 | 398* | 257
CN1CCC(OC(=O)C2c3ccccc3Oc3ccccc32)CC1 | -0.2 | -14* | -1.4 | · | · | -0.4 | 25* | 186
O=c1[nH]c(=O)n(C2CCCCCC2)c(O)c1C=NC1CCN(Cc2ccccc2)CC1 | 1 | -0.96 | 0.67 | -1 | 1 | -1.1 | · | ·
CCC(=NCCOc1ccc(Cl)cc1)c1c(O)n(C)c(=O)n(C)c1=O | 1.1 | -1 | · | · | · | 11* | · | · | M1 agonist conf=-9.8;M4 ag counter=?
O=c1c2ccccc2nc(-c2cccs2)n1-c1ccccc1 | -0.05 | · | · | · | · | · | · | ·
COc1ccc(C2NCc3ccccc3-n3cccc32)cc1 (centres undefined) | -0.28 | · | · | · | · | · | · | ·
CCC(=O)c1ccc(OC)c(OC)c1 | -0.65 | · | · | · | · | · | · | ·
CCCCn1c(NC(=O)c2ccco2)c(C(=O)OCC)c2nc3ccccc3nc21 | 0.43 | -0.37 | 0.88 | 16 | 7 | 6.6* | · | · | M1 agonist conf=24;M4 ag counter=?
CCCNC(=O)N1[C@H]2CC[C@@H]1C(C(=O)OC)=C(c1cc3ccccc3o1)C2 | 1.6 | · | · | · | · | · | · | ·
C=CCn1c(O)c(C(CC)=NC(C)c2ccccc2)c(=O)[nH]c1=O (centres undefined) | -0.08 | · | · | · | · | · | · | ·
Cc1nc2c(c(C)nn2-c2ccccc2)c(C)c1CCC(=O)N1CCC2(CC1)OCCO2 | 1.4 | 0.096 | 3 | 1 | -2 | -1 | · | ·
C[C@H]1OC[C@@H](C[N+](C)(C)C)O1 | -0.53 | -9.7* | 5.7* | · | · | 48* | · | · | M1 agonist conf=527*;M4 ag counter=220*;D1 mod confirm=10372*;Isoprot counter=i
Cc1cccc(-c2nc3ccccc3c(=O)n2-n2cccc2)c1 | -0.31 | 0.16 | · | 2 | 13 | 1.3 | · | ·
CCCCn1c(N)c(C(=O)OCC2CCCO2)c2nc3ccccc3nc21 (centres undefined) | 1.9 | -0.011 | 0.94 | -2 | 27 | 3.5 | · | ·
OC(COCc1ccc(Cl)cc1)CN1CC=C(c2ccccc2)CC1 (centres undefined) | -0.021 | -4* | -1.2 | 2 | 12 | -2.8* | 475* | 177 | M1 agonist conf=-6.8;M4 ag counter=-22
O=C1CCCC2C3CCCN4CCCC(CN12)C34 (centres undefined) | 0.88 | -0.23 | 0.62 | 2 | 23 | -2.5* | · | · | M1 agonist conf=-11;M4 ag counter=-45
COC(=O)C1=C(c2ccc(S(C)(=O)=O)cc2)C[C@@H]2CC[C@H]1N2C(=O)NC(C)C | -0.53 | · | · | · | · | · | · | ·
O=C(O)c1cc2ccccc2oc1=O | -0.0047 | -0.34 | -0.28 | 4 | 4 | -1.1 | · | ·
O=C(c1cc2ccccc2oc1=O)N1CCC2(CC1)OCCO2 | -1 | -3.7* | -0.27 | 3 | 12 | -0.083 | 609 | 230
COCc1cc(C2SCC(=O)Nc3c2c(=O)[nH]n3C(C)C)ccc1OC (centres undefined) | 1.1 | 0.82 | 0.025 | -5 | 5 | 0.14 | · | ·
SMILES | hDAT+cocaine | M1 antag | D1 allo mod | Jurkat viability | HEK293 NFkB inh | M1 ag | M1 antag confirm | mGluR4 antag | others
CCc1ccccc1NC(=O)CSc1nnc([C@@H](N)Cc2c[nH]c3ccccc23)o1 | 0.15 | 0.77 | 0.61 | -2 | 3 | -1.3 | · | ·
O=C(O)C1CN2CCC1CC2 (centres undefined) | -0.046 | -0.16 | · | -1 | 12 | 13* | · | · | M1 agonist conf=233*;M4 ag counter=-34
Cc1c(C(=O)N2CCC3(CC2)OCCO3)oc2ccccc12 | -1.7 | -2.3* | -0.7 | -2 | 5 | -0.45 | 519 | 171
CCCCc1nc(N2CCNCC2)c(C#N)c2c1CSC(C)(C)C2 | · | -9.8* | · | · | · | -0.32 | 61* | 220
CCOC(=O)c1c(N)n(Cc2ccco2)c2nc3ccccc3nc12 | 1.9 | -0.29 | 0.6 | 10 | -15 | -0.002 | · | ·
COc1cc(C2NCc3ccccc3-n3cccc32)ccc1O (centres undefined) | -0.54 | -1.1* | -0.098 | -3 | 24 | -1 | 554 | 225
CCCCOCCCn1c(N)c(C(=O)OCCOC)c2nc3ccccc3nc21 | 1.2* | -4* | -1 | · | · | 3.2 | 21* | 229
CCC(=NCc1ccc2c(c1)OCO2)c1c(O)n(C)c(=O)n(C)c1=O | -0.4 | -0.61 | · | 11 | 9 | 2.9* | · | · | M1 agonist conf=12;M4 ag counter=-35
CCOCCCNC(=O)CN1C2CCC1CC(O)(c1ccc(OC)cc1)C2 (centres undefined) | -0.26 | 0.57 | -0.58 | 0 | -7 | 0.085 | · | ·
